# PubChem BioAssay
# Activity calls are given as the source filed them.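 The calls were made as follows, unless noted: active = fluorescence slope higher than the sample average by over 3 SD (cut at about -0.22 in these data, passing the limit was not always enough); inactive = the rest.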
# Key:
# [1] = inhibitors of TNFa-induced NFkB p65 translocation, primary screen, imaging, HUVEC, MLSMR starter and 10KST1 sets (AID 438;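 active = inhibition above 20% together with a positive visual image hit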;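 also: compound added about 3h40 before a 20 min TNFalpha stimulation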;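 as to inhibition: signal is the nuclear over cytoplasmic p65 intensity ratio per well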); settings: HUVEC TNFa-induced p65 nuclear translocation; cell count: measured here: nuclei count (cytotoxicity indicator), at 2.08 µM; inhibition: at 2 µM, stronger effect = higher value, 0% TNFa-plus-vehicle, 100% no-TNFa wells
# [2] = reduction of polyQ htt aggregates in cells – imaging, exon1htt(103Q)mCFP cells, high-content imaging, primary screen (AID 483;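 active = visual image review flags a hit and inhibition of aggregation exceeds 20%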;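 also: compound exposure lasted 3 days before fixation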;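 as to nuclei count: percent of the per-plate median nuclei count of sample wells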); settings: exon1htt(103Q)mCFP cell line, aggregate imaging, at 2 µM; inhibition of aggregation: stronger effect = higher value; nuclei count: measured here: cell count, toxicity
# [3] = endothelial E-selectin expression blockers – imaging, HUVEC, immunofluorescence, MLSMR starter and 10KST1 sets, primary screen (AID 487;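 active = visually confirmed hit in the image check and inhibition above 20%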;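 as to inhibition: signal is fraction of cell area covered by stained E-selectin grains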;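 as to nuclei count: 100% = median nuclei count of all wells on the same plate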); settings: HUVEC TNFalpha-induced E-selectin immunofluorescence imaging, at 2 µM; inhibition: stronger effect = higher value; nuclei count: measured here: cell number, toxicity
# [4] = molecular target: Voltage-gated potassium channel subunit beta-2 (Rattus norvegicus) (UniProt P62483); test: inhibitors of rat Kvbeta2 reductase activity – biochemical, NADPH fluorescence, primary screen (AID 622); settings: recombinant KvBeta, 4-cyanobenzaldehyde reduction, at 10 µM, stronger effect = higher value;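 also: slope of raw intensity against log time taken from 70 to 1610 s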
# Voltage-gated potassium channel subunit beta-2 (Rattus norvegicus), sequence (P62483 whole entry, looked up): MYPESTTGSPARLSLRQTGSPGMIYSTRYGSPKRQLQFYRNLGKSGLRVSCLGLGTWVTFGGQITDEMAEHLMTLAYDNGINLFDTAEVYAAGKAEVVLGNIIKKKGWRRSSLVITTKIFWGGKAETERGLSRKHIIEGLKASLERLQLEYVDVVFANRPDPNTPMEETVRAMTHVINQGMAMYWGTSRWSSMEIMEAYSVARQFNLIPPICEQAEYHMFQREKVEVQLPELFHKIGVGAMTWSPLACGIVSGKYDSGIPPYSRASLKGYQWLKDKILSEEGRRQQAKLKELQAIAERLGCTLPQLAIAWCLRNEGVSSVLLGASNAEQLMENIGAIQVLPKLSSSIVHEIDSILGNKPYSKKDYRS
# [5] = molecular target: Voltage-gated potassium channel subunit beta-2 (Rattus norvegicus) (UniProt P62483); test: enhancers of rat Kvbeta2 NADPH turnover – biochemical, NADPH fluorescence, primary screen (AID 623;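 active = NADPH fluorescence slope more negative than the mean of all samples by about 3 SD, 99.7% confidence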;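 also: fluorescence intensity change per second fitted from 20 to 320 s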); settings: Recombinant KvBeta, NADPH fluorescence decrease slope, 10 min; at 10 µM; stronger effect = lower value
# [6] = molecular target: Muscarinic acetylcholine receptor M4 (Homo sapiens) (UniProt P08173); test: M4-linked GIRK flux change, two-sided – cell-based, HEK293 M4/GIRK, thallium flux, BTC-AM, M4 allosteric agonist project, primary screen (AID 625;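 active = fluorescence slope after compound addition differing from the mean of all tested samples at 99.7% confidence, mostly higher but some lower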;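 also: thallium influx through GIRK channels coupled to M4 in HEK293 cells with BTC-AM dye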); settings: at 10 µM, actives lie on both sides
# Muscarinic acetylcholine receptor M4 (Homo sapiens), sequence (P08173 whole entry, looked up): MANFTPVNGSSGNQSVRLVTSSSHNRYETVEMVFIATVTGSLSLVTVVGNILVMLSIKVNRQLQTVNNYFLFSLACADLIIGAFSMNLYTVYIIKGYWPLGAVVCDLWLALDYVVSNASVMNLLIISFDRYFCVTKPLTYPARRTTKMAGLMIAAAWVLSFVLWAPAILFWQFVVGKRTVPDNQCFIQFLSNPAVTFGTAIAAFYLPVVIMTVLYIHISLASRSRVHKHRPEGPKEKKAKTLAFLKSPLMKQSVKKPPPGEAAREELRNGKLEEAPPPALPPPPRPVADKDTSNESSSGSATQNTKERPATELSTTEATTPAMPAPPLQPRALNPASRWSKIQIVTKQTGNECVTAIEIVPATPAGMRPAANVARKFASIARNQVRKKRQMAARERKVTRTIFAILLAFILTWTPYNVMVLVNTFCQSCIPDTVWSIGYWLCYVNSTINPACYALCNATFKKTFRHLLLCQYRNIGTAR
# Outline: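 assay system = HEK293 cells with M4 receptor and GIRK channels | medium = pH 7.3 thallium assay buffer | doses = 10 µM final, single point | timing = cells overnight at 37 °C, BTC-AM loading 1 h, reads 2 min total | signal = BTC-AM fluorescence, 1 Hz kinetic reads | read-out = post-addition slope, 15–24 s, of baseline-normalized fluorescence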
# [7] = blockers of RIG-like receptor reporter activation – cell-based, Sendai virus stimulus, luciferase, 10K MLSCN set, TLR/RLR signaling modifier project, primary screen (AID 602276;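 active = inhibition at or above 50% at 10 µM; inactive = inhibition below 50%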;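 also: firefly luciferase from ISG56 promoter only with Renilla not read in this screen; 0% = Sendai virus plus DMSO and 100% = medium plus DMSO without virus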); settings: HEK293 RL24 IRF3 luciferase reporter, at 10 µM, stronger effect = higher value
# [8] = TLR3 IRF3 reporter activation blockers – cell-based, poly I:C stimulus, luciferase, 10K MLSCN set, primary screen (AID 602277;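 active = inhibition of the reporter signal at or above 50%; inactive = inhibition below 50%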); settings: HEK293-TLR3 RL24 IRF3 luciferase reporter, at 10 µM, stronger effect = higher value
structure (smiles),measurement,setting,value
Cc1cnnc2c1-c1nonc1CC2,cell count,[1],347
same,inhibition,[1],2% (inactive)
same,inhibition of aggregation,[2],-17.8% (inactive)
same,nuclei count,[2],109%
same,inhibition,[3],5.6% (inactive)
same,nuclei count,[3],116%
same,fluorescence slope,[4],-0.529 (inactive)
same,NADPH fluorescence slope,[5],3.9e-05 (inactive)
same,fluorescence slope,[6],0.00506 (inactive)
same,inhibition,[7],17.8% (inactive)
same,inhibition,[8],14.6% (inactive)
C=CCSc1nnc(-c2ccccc2NC(C)=O)c(=O)[nH]1,cell count,[1],765
same,inhibition,[1],-33.6% (inactive)
same,inhibition of aggregation,[2],8% (inactive)
same,nuclei count,[2],102%
same,inhibition,[3],-60.3% (inactive)
same,nuclei count,[3],107%
same,fluorescence slope,[4],-0.468 (inactive)
same,NADPH fluorescence slope,[5],-0.000277 (inactive)
same,fluorescence slope,[6],0.00542 (inactive)
same,inhibition,[7],-0.29% (inactive)
same,inhibition,[8],9.66% (inactive)
O=C(Cn1nnc(-c2cccc(C(F)(F)F)c2)n1)NC(=O)NCc1ccco1,cell count,[1],323
same,inhibition,[1],19.4% (inactive)
same,inhibition of aggregation,[2],-17% (inactive)
same,nuclei count,[2],100%
same,inhibition,[3],24.1% (inactive)
same,nuclei count,[3],101%
same,fluorescence slope,[4],-0.44 (inactive)
same,NADPH fluorescence slope,[5],-0.000353 (inactive)
same,fluorescence slope,[6],0.00673 (inactive)
same,inhibition,[7],-0.353% (inactive)
same,inhibition,[8],5.76% (inactive)
c1ccc(OCCOc2ncnc3sccc23)cc1,cell count,[1],395
same,inhibition,[1],-22% (inactive)
same,inhibition of aggregation,[2],-0.7% (inactive)
same,nuclei count,[2],106%
same,inhibition,[3],-62.1% (inactive)
same,nuclei count,[3],125%
same,fluorescence slope,[4],-0.583 (inactive)
same,NADPH fluorescence slope,[5],-5e-05 (inactive)
same,fluorescence slope,[6],0.00602 (inactive)
same,inhibition,[7],-2.1% (inactive)
same,inhibition,[8],-65.8% (inactive)
CCOC(=O)N1CCC(O)(c2cc(C)c(C)cc2C)CC1,cell count,[1],494
same,inhibition,[1],-1.1% (inactive)
same,inhibition of aggregation,[2],-15.6% (inactive)
same,nuclei count,[2],93%
same,inhibition,[3],-16% (inactive)
same,nuclei count,[3],112%
same,fluorescence slope,[4],-0.316 (inactive)
same,NADPH fluorescence slope,[5],-2.5e-05 (inactive)
same,fluorescence slope,[6],0.00607 (inactive)
same,inhibition,[7],16.2% (inactive)
same,inhibition,[8],-0.7% (inactive)
O=C1c2ccccc2-c2nc3ncnn3c(-c3ccccc3)c21,cell count,[1],377
same,inhibition,[1],-7.8% (inactive)
same,inhibition of aggregation,[2],-4.5% (inactive)
same,nuclei count,[2],83.8%
same,inhibition,[3],-6.8% (inactive)
same,nuclei count,[3],107%
same,fluorescence slope,[4],-0.432 (inactive)
same,NADPH fluorescence slope,[5],-0.000383 (inactive)
same,fluorescence slope,[6],0.00449 (inactive)
same,inhibition,[7],-11.4% (inactive)
same,inhibition,[8],1.41% (inactive)
O=C(CCNC(=O)Cn1ccc2ccccc2c1=O)NCCN1CCN(c2ccccc2F)CC1,cell count,[1],335
same,inhibition,[1],-5.7% (inactive)
same,inhibition of aggregation,[2],-19.4% (inactive)
same,nuclei count,[2],104%
same,inhibition,[3],1.6% (inactive)
same,nuclei count,[3],104%
same,fluorescence slope,[4],-0.528 (inactive)
same,NADPH fluorescence slope,[5],3.6e-05 (inactive)
same,fluorescence slope,[6],0.00558 (inactive)
same,inhibition,[7],12.1% (inactive)
same,inhibition,[8],14.1% (inactive)
COC(=O)C1(C)NC(c2ccco2)C2C(=O)N(c3ccc(C)cc3)C(=O)C21 (centres undefined),cell count,[1],560
same,inhibition,[1],-17.5% (inactive)
same,inhibition of aggregation,[2],-8.7% (inactive)
same,nuclei count,[2],113%
same,inhibition,[3],-40.3% (inactive)
same,nuclei count,[3],114%
same,fluorescence slope,[4],-0.318 (inactive)
same,NADPH fluorescence slope,[5],-3.5e-05 (inactive)
same,fluorescence slope,[6],0.00521 (inactive)
same,inhibition,[7],14.7% (inactive)
same,inhibition,[8],17.2% (inactive)
O=C(NC1CCCCC1)C(c1ccco1)N(Cc1cccnc1)C(=O)C1COc2ccccc2O1 (centres undefined),cell count,[1],509
same,inhibition,[1],-13.1% (inactive)
same,inhibition of aggregation,[2],-14.5% (inactive)
same,nuclei count,[2],111%
same,inhibition,[3],-4.6% (inactive)
same,nuclei count,[3],198%
same,fluorescence slope,[4],-0.607 (inactive)
same,NADPH fluorescence slope,[5],-1e-05 (inactive)
same,fluorescence slope,[6],0.00322 (inactive)
same,inhibition,[7],22.1% (inactive)
same,inhibition,[8],35.6% (inactive)
Cc1ccc(OC(=O)CCc2c(C)nc3ncnn3c2C)cc1,cell count,[1],634
same,inhibition,[1],-10.5% (inactive)
same,inhibition of aggregation,[2],18.7% (inactive)
same,nuclei count,[2],130%
same,inhibition,[3],-84.1% (inactive)
same,nuclei count,[3],112%
same,fluorescence slope,[4],-0.551 (inactive)
same,NADPH fluorescence slope,[5],9.9e-06 (inactive)
same,fluorescence slope,[6],0.00538 (inactive)
same,inhibition,[7],0.226% (inactive)
same,inhibition,[8],8.51% (inactive)
O=C(COc1ccc(Cl)cc1)Nc1ncccn1,cell count,[1],436
same,inhibition,[1],-3.8% (inactive)
same,inhibition of aggregation,[2],4.3% (inactive)
same,nuclei count,[2],98.6%
same,inhibition,[3],-12.3% (inactive)
same,nuclei count,[3],87.1%
same,fluorescence slope,[4],-0.456 (inactive)
same,NADPH fluorescence slope,[5],-7.3e-05 (inactive)
same,fluorescence slope,[6],0.00491 (inactive)
same,inhibition,[7],14.4% (inactive)
same,inhibition,[8],-0.516% (inactive)
COc1ccc(-n2c(SCC(=O)Nc3ccc(C(=O)O)cc3)nnc2-c2cccs2)cc1,cell count,[1],443
same,inhibition,[1],2.8% (inactive)
same,inhibition of aggregation,[2],-7.1% (inactive)
same,nuclei count,[2],91.6%
same,inhibition,[3],-43.4% (inactive)
same,nuclei count,[3],150%
same,fluorescence slope,[4],-0.451 (inactive)
same,NADPH fluorescence slope,[5],-0.000238 (inactive)
same,fluorescence slope,[6],0.00524 (inactive)
same,inhibition,[7],0.267% (inactive)
same,inhibition,[8],6.83% (inactive)
COc1ccc(-c2nc(N)nc(C)c2Oc2ccccc2Br)c(O)c1,cell count,[1],382
same,inhibition,[1],6.9% (inactive)
same,inhibition of aggregation,[2],-14% (inactive)
same,nuclei count,[2],100%
same,inhibition,[3],-64.3% (inactive)
same,nuclei count,[3],85.6%
same,fluorescence slope,[4],-0.496 (inactive)
same,NADPH fluorescence slope,[5],6e-05 (inactive)
same,fluorescence slope,[6],0.00571 (inactive)
same,inhibition,[7],10.9% (inactive)
same,inhibition,[8],53% (active)
COc1ccccc1C(=O)N1CCCC(c2nc(-c3cc(OC)c(OC)c(OC)c3)no2)C1 (centres undefined),cell count,[1],307
same,inhibition,[1],0.5% (inactive)
same,inhibition of aggregation,[2],-0.4% (inactive)
same,nuclei count,[2],120%
same,inhibition,[3],19.1% (inactive)
same,nuclei count,[3],100%
same,fluorescence slope,[4],-0.474 (inactive)
same,NADPH fluorescence slope,[5],-3.6e-05 (inactive)
same,fluorescence slope,[6],0.0058 (inactive)
same,inhibition,[7],12.4% (inactive)
same,inhibition,[8],16.1% (inactive)
